In publication PMC4445693 (Clinical Pharmacology : Advances and Applications, 2015):
Like-named read-outs stand apart in the source and are kept apart here.

Key:
[1] = Single-dose plasma and skin-tissue pharmacokinetics of daptomycin in rats; assay type: in vivo, rat
Procedure, shortened: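 Rats (10 weeks), scalp depilated, sevoflurane-anaesthetised; test compound 10 mg/mL in saline s.c. Blood and 10×15 mm scalp skin sampled 1, 3, 5, 8, 12 h (3/time point); skin homogenised in 9 vol 1% phosphate buffer pH 6.0, extracted 4°C 18 h. Acetonitrile precipitation, mefenamic acid internal standard; C8 HPLC, UV 214 nm. Cmax/Tmax observed; AUC, MRT by trapezoidal rule; mean ± SD.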

[2] = cited from earlier work
[3] = human plasma; cited from earlier work
[4] = cited from earlier work; for AUC24 h in plasma: rat
[5] = male, Wistar, rat, plasma, sc, 50 mg/kg, SD

With `CCCCCCCCCC(=O)N[C@@H](Cc1c[nH]c2ccccc12)C(=O)N[C@H](CC(N)=O)C(=O)N[C@@H](CC(=O)O)C(=O)N[C@@H]1C(=O)NCC(=O)N[C@@H](CCCN)C(=O)N[C@@H](CC(=O)O)C(=O)N[C@H](C)C(=O)N[C@@H](CC(=O)O)C(=O)NCC(=O)N[C@H](CO)C(=O)N[C@@H]([C@H](C)CC(=O)O)C(=O)N[C@@H](CC(=O)c2ccccc2N)C(=O)O[C@@H]1C` [daptomycin] the Tmax skin tissue ([1]; male Wistar rats, single subcutaneous 50 mg/kg, skin tissue) was 3.0 h, the Tmax ([1]; male, Wistar, rat, plasma, sc, 50 mg/kg) was 3 h and the AUC(0-inf) [1, 5] was 812 ± 31.9 µg·h/mL. It also gave a Cmax [1, 5] of 176 ± 6.3 µg/mL, an MRT [1, 5] of 2.28 ± 0.33 h and a half-life [1, 5] of 1.58 ± 0.23 h. The “Protein binding in rat serum” value [2] was 89.3%, the “Plasma protein binding in humans” value [3] was 92% and the t½ ([4]; rat plasma, previous studies) was 1.6 to 2.9 h. The “AUC24 h in plasma” value ([4]; intraperitoneal dose of 30 mg/kg/day) was 558 µg·h/mL and the “AUC24 h in plasma” value ([4]; subcutaneous dose of 40 mg/kg/day) was 605 µg·h/mL.
